Experimental data as given in PMC5903430 (The international journal of biochemistry & cell biology, 2017).
Where “and” joins values, the source holds several entries; their conditions need not be identical. Identical values can stand only once. Counter-ions that a name gives are not always drawn. Like-named read-outs stand apart in the source and are kept apart here.

Tests used:
[1] = test system: α3β4 and α4β2 AChRs; settings: 20 μM; ref Glick et al., 2002a; cited from earlier work
[2] = molecular target: hα4β2 AChR (Homo sapiens, UniProt P17787+P43681); assay type: cell-based; settings: for hα4β2/hα3β4 IC50 ratio (selectivity): ratio using hα3β4 data of Arias et al., 2015; for IC50: read-out: IC50 (inhibitory potency)
Sequence of hα4β2 AChR (P17787 26-502): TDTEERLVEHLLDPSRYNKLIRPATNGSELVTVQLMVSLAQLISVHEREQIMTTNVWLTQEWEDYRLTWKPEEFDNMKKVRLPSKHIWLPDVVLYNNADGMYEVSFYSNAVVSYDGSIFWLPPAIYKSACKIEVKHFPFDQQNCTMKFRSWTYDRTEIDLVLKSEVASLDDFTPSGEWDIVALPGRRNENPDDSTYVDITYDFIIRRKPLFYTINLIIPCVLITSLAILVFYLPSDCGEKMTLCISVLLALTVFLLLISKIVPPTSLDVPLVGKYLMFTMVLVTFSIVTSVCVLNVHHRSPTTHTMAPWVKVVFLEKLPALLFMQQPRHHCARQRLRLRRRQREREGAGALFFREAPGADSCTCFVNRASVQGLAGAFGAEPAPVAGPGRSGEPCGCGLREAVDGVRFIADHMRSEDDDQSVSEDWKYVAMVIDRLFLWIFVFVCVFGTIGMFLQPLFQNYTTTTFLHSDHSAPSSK
Sequence of hα4β2 AChR (P43681 29-627): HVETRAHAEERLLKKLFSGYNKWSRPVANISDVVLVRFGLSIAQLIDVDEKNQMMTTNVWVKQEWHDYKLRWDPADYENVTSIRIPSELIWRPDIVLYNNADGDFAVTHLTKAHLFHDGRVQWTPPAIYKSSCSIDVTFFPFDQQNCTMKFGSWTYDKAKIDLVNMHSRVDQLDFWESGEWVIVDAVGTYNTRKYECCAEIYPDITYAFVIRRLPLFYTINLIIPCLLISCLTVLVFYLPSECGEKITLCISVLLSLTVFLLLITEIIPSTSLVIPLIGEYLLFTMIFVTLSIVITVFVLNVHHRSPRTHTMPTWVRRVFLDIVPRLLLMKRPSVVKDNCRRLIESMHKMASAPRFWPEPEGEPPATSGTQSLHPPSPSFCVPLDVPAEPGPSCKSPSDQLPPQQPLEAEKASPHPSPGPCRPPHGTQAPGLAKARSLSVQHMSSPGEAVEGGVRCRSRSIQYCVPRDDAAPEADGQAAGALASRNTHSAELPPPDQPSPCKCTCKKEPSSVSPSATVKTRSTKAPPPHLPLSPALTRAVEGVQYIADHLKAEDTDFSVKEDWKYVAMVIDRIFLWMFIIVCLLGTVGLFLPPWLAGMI

[3] = molecular target: hα7 AChR (Homo sapiens, UniProt P36544); assay type: cell-based; settings: for hα7/hα3β4 IC50 ratio (selectivity): ratio using hα3β4 data of Arias et al., 2015
Sequence of hα7 AChR (P36544 23-502): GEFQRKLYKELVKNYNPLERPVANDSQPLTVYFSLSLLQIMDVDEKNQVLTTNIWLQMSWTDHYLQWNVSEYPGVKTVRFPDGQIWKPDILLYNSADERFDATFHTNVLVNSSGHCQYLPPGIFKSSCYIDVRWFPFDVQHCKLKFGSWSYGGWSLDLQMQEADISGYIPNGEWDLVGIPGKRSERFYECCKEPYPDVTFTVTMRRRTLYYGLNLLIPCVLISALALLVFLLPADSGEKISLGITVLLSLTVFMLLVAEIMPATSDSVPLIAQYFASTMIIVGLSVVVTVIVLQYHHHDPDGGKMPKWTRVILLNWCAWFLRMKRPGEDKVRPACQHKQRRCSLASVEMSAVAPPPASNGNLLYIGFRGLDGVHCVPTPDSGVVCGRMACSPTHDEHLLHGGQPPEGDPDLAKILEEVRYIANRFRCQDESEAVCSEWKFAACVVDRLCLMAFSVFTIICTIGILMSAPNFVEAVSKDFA

[4] = ref Zhang et al., 2002; Maissonneuve and Glick, 2003; cited from earlier work
[5] = test system: MHb (VI) neurons (endogenous α3β4* AChRs); assay: Patch-clamp recording of ACh-evoked currents from MHb; assay type: cell-based, mouse; settings: for Reversibility of inhibition of ACh-evoked currents after washing: 180 μM, washing 13 min ((±)-18-MC) or 10 min ((+)-catharanthine); for IC50: read-out: IC50 (inhibitory potency on ACh-evoked currents), 100 μM ACh puffs, MHb (VI) neurons, single exponential fit
In short: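 Male C57BL/6J mice, 8–24 weeks. Coronal 250 μm slices through the medial habenula, recovered in oxygenated solution at 33 °C for 12 min. Neurons visualised by IR/DIC. Internal solution contained 2 mM QX-314. ACh (100 μM) puffed for 250 ms at 12 psi, with 1 μM atropine in the superfusate. Test compound at 0.07–180 μM; peak amplitudes measured before and after washout. Nonlinear least-squares fit gave IC50.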

[6] = test system: hα3β4 AChR; settings: read-out: IC50 at hα3β4 AChRs; HEK293-hα3β4 cells; ref Arias et al., 2015; cited from earlier work
[7] = test system: α1β1γδ AChR; assay: Selectivity for hα3β4 over α1β1γδ AChRs; assay type: cell-based, human; settings: ref Arias et al., 2011
[8] = molecular target: hα3β4 AChR ([3H]ibogaine sites) (Homo sapiens, UniProt P30926+P32297); assay: [3H]ibogaine competition binding to hα3β4 AChR membranes from HEK293-hα3β4 cells
Sequence of hα3β4 AChR ([3H]ibogaine sites) (P32297 32-505): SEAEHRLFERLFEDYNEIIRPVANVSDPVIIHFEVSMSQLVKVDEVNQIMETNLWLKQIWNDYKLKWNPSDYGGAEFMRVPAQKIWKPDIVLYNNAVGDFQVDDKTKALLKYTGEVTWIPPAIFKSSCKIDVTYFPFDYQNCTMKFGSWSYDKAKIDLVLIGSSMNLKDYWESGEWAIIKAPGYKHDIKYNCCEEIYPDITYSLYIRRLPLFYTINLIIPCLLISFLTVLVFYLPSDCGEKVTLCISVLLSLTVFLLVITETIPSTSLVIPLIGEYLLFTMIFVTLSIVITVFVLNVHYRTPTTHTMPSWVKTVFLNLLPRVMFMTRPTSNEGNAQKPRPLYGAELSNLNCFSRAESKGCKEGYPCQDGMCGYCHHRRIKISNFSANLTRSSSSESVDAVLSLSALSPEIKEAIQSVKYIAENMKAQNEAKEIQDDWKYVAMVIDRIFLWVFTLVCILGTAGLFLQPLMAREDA
Sequence of hα3β4 AChR ([3H]ibogaine sites) (P30926 22-498): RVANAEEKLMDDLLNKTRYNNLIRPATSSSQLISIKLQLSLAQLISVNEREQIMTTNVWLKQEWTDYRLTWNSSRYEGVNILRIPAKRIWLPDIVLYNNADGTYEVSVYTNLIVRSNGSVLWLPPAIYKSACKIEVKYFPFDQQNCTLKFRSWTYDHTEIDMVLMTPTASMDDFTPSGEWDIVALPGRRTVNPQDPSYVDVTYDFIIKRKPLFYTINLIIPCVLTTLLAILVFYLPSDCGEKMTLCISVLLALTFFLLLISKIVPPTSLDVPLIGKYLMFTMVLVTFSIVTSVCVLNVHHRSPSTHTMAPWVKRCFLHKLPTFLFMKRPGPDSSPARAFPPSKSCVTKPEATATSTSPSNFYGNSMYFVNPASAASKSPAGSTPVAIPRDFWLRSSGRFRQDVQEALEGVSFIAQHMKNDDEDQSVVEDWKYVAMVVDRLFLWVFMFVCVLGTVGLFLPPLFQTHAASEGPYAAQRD

[9] = hα7, inhibition of 1.0 μM (±)-epibatidine-induced Ca2+ influx

Compound: 12-methoxyibogamine [(−)-ibogaine]
- AChR subtypes inhibited in voltage-clamp recordings [1]: inhibits both α3β4 and α4β2 subtypes

Compound: CNCC[C@H]1CC2CN3CCc4c([nH]c5ccccc45)[C@](C(=O)OC)(C2)[C@H]13 (racemic) [(±)-18-MAC, (±)-18-Methylaminocoronaridine]
- nH (Hill coefficient) [2]: 1.40 ± 0.14
- hα4β2/hα3β4 IC50 ratio (selectivity) [2]: 7.9 x-fold
- IC50 [2]: 20.7 ± 3 µM
- IC50 (inhibitory potency) ([3]; GH3-hα7 cells, 5 min pre-incubation, 1.0 μM (±)-epibatidine): No effect

Compound: COCCC1CC2CN3CCc4c([nH]c5ccccc45)C(C(=O)OC)(C2)C13.Cl (racemic) [(±)-18-MC, (±)-18-Methoxycoronaridine hydrochloride]
- half-life (metabolism to 18-HC) [4]: ~1.67 h
- nH (Hill coefficient) [2]: 1.85 ± 0.17
- hα4β2/hα3β4 IC50 ratio (selectivity) [2]: 4 x-fold and 4.3 x-fold
- Reversibility of inhibition of ACh-evoked currents after washing [5]: reversible inhibition
- IC50 [5]: 28 ± 6 µM
- nH (Hill coefficient) [3, 9]: 2.21 ± 0.50
- hα7/hα3β4 IC50 ratio (selectivity) [3]: 23.6 x-fold
- IC50 [6]: 1.47 ± 0.21 µM

Compound: Clc1ccc(C2CC3CCC2N3)cn1 (racemic) [(±)-epibatidine, (±)-Epibatidine, reference compound]
- EC50 ([3]; read-out: EC50 (activation potency), agonist-induced Ca2+ influx, GH3-hα7 cells, n = 25): 0.026 ± 0.004 µM

Compound: CCC1=C[C@@H]2CN3CCc4c([nH]c5ccccc45)[C@@](C(=O)OC)(C2)[C@@H]13 [(+)-Catharanthine, (+)-3,4-didehydrocoronaridine]
- nH (Hill coefficient) [2]: 1.48 ± 0.25
- hα4β2/hα3β4 IC50 ratio (selectivity) [2]: 18.5 x-fold
- hα4β2/hα3β4 IC50 ratio (selectivity) ([2]; listed as (+)-catharanthine): 18 x-fold
- Reversibility of inhibition of ACh-evoked currents after washing [5]: reversible inhibition
- IC50 [5]: 27 ± 4 µM
- nH (Hill coefficient) [3, 9]: 1.43 ± 0.20
- hα7/hα3β4 IC50 ratio (selectivity) [3]: 32.0 x-fold
- hα7/hα3β4 IC50 ratio (selectivity) ([3]; listed as (+)-catharanthine): 32 x-fold
- IC50 [6]: 0.68 ± 0.1 µM
- Selectivity for hα3β4 over α1β1γδ AChRs [7]: 29 fold

Compound: CC(NC(C)(C)C)C(=O)c1cccc(Cl)c1 (stereo not shown) [bupropion, bupropion hydrochloride]
- nH (Hill coefficient) ([8]; desensitized state [in the presence of (−)-nicotine]): 0.75 ± 0.08
- nH (Hill coefficient) ([8]; resting state [no agonist]): 0.72 ± 0.05

Compound: (±)-18-hydroxycoronaridine [(±)-18-HC]
- nH (Hill coefficient) [2]: 1.27 ± 0.06
- hα4β2/hα3β4 IC50 ratio (selectivity) [2]: 8.8 x-fold
- IC50 [2]: 24.8 ± 1.2 µM
- nH (Hill coefficient) [3]: 1.64 ± 0.20
- hα7/hα3β4 IC50 ratio (selectivity) [3]: 26.1 x-fold
